Source: ChEMBL document CHEMBL1156469 (2007)
Calls of active or inactive are those of the source. No cut-off for these calls is given here.

Legend:
Osteoblast [1] = experiment: Effect on matrix metalloprotease 2 gene expression in rat primary osteoblast cells assessed as expression ratio of treated to untreated control by microarray analysis; format: functional
How it was run: (§1)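 Resveratrol-treated and vehicle-treated primary osteoblasts were profiled on a mouse osteogenesis-focused cDNA array (GEArray Q series) built to track gene expression during osteogenic differentiation. Each gene's signal in treated cells was expressed as a ratio to untreated control.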

[2] = biological target: Alkaline phosphatase (Rattus norvegicus) (UniProt Q9JKS8); experiment: Inhibition of induction of ALP activity in rat primary osteoblast cells at 1 uM after 48 hrs in presence of BMP2-specific neutralizing antibody; format: cell-based
[3] = biological target: Forkhead box protein O3 (Homo sapiens) (UniProt O43524); experiment: Induction of FOXO3a activity in human MDA-MB-231 cells; format: cell-based
Osteoblast [4] = experiment: Increase in osteocalcin mRNA levels in rat primary osteoblast cells at 1 uM after 72 hrs by RT-PCR; format: functional, cell-based
How it was run: (§2)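 Cells treated with 1 μm for 72 h; osteocalcin and osteopontin mRNA by RT-PCR, 30 cycles (95/52/72 °C, 1 min each), ethidium bromide–stained agarose gels; repeated at least twice from at least two cDNA preparations.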

Osteoblast [5] = experiment: Effect on fibroblast growth factor 2 gene expression in rat primary osteoblast cells assessed as expression ratio of treated to untreated control by microarray analysis; format: functional
[6] = biological target: T1, Estrogen receptor (Mus musculus) (UniProt P19785); experiment: Increase in DNA-binding activity of ERalpha in nuclear extracts of mouse MC3T3-E1 cells by electrophoretic mobility shift assays; format: cell-based
T1 sequence (whole entry): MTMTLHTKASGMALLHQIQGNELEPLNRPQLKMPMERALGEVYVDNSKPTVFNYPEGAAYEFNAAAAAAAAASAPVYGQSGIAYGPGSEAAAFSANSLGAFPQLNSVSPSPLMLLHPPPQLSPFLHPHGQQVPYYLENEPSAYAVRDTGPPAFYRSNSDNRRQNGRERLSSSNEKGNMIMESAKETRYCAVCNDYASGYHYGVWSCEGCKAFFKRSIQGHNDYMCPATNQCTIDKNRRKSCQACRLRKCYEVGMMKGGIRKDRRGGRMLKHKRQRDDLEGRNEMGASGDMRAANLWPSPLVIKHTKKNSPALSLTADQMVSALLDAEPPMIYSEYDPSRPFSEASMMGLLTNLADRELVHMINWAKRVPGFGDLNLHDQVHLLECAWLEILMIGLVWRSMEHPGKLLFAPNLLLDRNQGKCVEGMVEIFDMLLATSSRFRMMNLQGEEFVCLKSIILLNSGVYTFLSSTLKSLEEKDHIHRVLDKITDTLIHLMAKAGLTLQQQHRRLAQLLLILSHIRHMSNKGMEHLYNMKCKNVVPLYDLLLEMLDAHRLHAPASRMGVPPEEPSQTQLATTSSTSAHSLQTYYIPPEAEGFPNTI
How it was run: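 MC3T3-E1 nuclear extracts incubated with 32P end-labeled ERα probe for 20 min at room temperature in 20 μl; 5-fold unlabeled competitor for specificity; 5% nondenaturing PAGE in Tris-borate-EDTA pH 8.3, autoradiography at –70 °C.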

MDA-MB-231 = experiment: Reversal of induction of FOXO3a nuclear accumulation in human MDA-MB-231 cells transfected with constitutively activated Akt mutant; format: functional, cell-based
[7] = Reversal of induction in BMP2 expression in mouse MC3T3-E1 cells at 1 uM by Western blot in presence of PP2; format: functional, cell-based
How it was run: (§3)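 Src phosphorylation, ERα nuclear translocation and BMP-2 protein analysed by Western blot with ECL detection. Three independent experiments.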

MC3T3-E1 [8] = experiment: Increase in osteopontin mRNA levels in mouse MC3T3-E1 cells at 1 uM after 72 hrs by RT-PCR; format: functional, cell-based; how it was run: as §2
MC3T3-E1 [9] = experiment: Reversal of increase in ER.DNA complex in mouse MC3T3-E1 cells at 1 uM by RT-PCR in presence of PP2; format: functional, cell-based
How it was run: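 BMP-2 promoter quantified by real-time PCR (45 cycles, 61 °C anneal), reported as IP-to-input Ct ratio. DN-Src by 3 μg vector, PP2 at 10 μM; ICI182780 and tamoxifen at indicated concentrations.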

[10] = Reversal of increase in pBMP2 expression in rat primary osteoblast cells at 1 uM by luciferase method in presence of PP2; format: functional, cell-based
Osteoblast [11] = experiment: Effect on bone morphogenetic protein receptor 1B gene expression in rat primary osteoblast cells assessed as expression ratio of treated to untreated control by microarray analysis; format: functional
T47D = experiment: Antiproliferative activity against human T47D cells at 1 uM by flow cytometry; format: functional, cell-based
How it was run: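 Proliferation was measured by DNA flow cytometry. Incubations were run in triplicate across three separate experiments, and values are means ± S.D.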

Osteoblast [12] = experiment: Effect on tumor necrosis factor gene expression in rat primary osteoblast cells assessed as expression ratio of treated to untreated control by microarray analysis; format: functional
How it was run: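 GEArray Q series Mouse Osteogenesis cDNA array profiling osteogenic-differentiation genes in treated versus vehicle-treated primary osteoblasts.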

[13] = Reversal of increase in pBMP2 expression in mouse MC3T3-E1 cells at 1 uM by luciferase method in presence of PP2; format: functional, cell-based
How it was run: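 BMP-2 promoter activity measured by dual-luciferase assay and expressed relative to the untreated vector control.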

[14] = biological target: Proto-oncogene tyrosine-protein kinase Src (Mus musculus) (UniProt P05480); experiment: Reversal of increase in Src kinase phosphorylation in mouse MC3T3-E1 cells at 1 uM in presence of PP2; format: cell-based; how it was run: as §3
Osteoblast [15] = experiment: Effect on scavenger receptor B2 gene expression in rat primary osteoblast cells assessed as expression ratio of treated to untreated control by microarray analysis; format: functional; how it was run: as §1

Sequence of Alkaline phosphatase (Rattus norvegicus) (Q9JKS8 as listed by the source): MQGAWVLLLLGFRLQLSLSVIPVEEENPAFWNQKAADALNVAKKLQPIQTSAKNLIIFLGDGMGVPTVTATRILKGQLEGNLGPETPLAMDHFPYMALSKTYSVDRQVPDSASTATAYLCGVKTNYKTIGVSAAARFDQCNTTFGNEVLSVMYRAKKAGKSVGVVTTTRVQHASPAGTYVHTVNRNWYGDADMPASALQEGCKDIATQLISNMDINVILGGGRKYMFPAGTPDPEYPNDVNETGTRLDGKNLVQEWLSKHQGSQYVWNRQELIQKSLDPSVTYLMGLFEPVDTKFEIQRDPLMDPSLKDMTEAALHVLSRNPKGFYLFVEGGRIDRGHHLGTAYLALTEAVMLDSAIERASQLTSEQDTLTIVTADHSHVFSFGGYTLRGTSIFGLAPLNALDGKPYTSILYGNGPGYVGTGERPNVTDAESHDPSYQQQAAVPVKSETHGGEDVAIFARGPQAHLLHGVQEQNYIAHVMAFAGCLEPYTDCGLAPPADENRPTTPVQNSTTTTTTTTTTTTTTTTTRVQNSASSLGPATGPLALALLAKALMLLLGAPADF
Sequence of Forkhead box protein O3 (Homo sapiens) (O43524 whole entry): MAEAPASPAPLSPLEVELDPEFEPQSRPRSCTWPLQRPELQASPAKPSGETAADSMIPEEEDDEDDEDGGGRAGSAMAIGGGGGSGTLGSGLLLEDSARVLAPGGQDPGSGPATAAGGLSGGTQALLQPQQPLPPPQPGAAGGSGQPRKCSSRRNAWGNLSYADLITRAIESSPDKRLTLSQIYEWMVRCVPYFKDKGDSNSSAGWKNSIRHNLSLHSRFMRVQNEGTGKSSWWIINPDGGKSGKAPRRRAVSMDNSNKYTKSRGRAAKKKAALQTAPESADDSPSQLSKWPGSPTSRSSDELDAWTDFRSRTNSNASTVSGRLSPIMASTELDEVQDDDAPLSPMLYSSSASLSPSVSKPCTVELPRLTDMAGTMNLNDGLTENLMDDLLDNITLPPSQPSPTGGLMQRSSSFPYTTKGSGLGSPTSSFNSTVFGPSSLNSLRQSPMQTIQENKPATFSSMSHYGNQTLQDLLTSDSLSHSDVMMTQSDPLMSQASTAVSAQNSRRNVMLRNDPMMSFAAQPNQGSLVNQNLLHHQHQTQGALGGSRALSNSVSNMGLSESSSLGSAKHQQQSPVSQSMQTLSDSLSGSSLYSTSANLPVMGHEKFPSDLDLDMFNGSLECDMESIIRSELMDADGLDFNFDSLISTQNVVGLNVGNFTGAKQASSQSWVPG
Sequence of Proto-oncogene tyrosine-protein kinase Src (Mus musculus) (P05480 2-535 limits assumed): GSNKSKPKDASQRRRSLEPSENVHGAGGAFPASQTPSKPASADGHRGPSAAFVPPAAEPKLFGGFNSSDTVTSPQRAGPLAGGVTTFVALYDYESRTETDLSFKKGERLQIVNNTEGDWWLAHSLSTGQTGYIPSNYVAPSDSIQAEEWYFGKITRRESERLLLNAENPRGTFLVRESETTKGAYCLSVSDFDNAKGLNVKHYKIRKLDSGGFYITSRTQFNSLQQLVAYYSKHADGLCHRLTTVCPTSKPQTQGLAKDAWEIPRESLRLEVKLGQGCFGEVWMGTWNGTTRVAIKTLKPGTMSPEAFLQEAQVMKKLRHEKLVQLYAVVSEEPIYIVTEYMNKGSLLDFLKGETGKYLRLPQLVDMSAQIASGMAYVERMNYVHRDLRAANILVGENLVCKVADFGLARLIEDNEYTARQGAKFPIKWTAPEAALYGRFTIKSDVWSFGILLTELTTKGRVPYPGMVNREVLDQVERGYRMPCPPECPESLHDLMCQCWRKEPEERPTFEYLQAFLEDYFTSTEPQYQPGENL

Activity [2]: Active
Activity [3]: Active
Activity [6]: Active
Activity [14]: Active
Compound: Oc1ccc(/C=C/c2cc(O)cc(O)c2)cc1 [RESVERATROL]
Ratio (Osteoblast [1]): 0.46
Activity (Osteoblast [4]): Active
Ratio (Osteoblast [5]): 2.76
Activity (MDA-MB-231): Active
Activity [7]: Active
Activity (MC3T3-E1 [8]): Active
Activity (MC3T3-E1 [9]): Active
Activity [10]: Active
Ratio (Osteoblast [11]): 2.63
Activity (T47D): Active
Ratio (Osteoblast [12]): 0.46
Activity [13]: Active
Ratio (Osteoblast [15]): 0.65
